Laboratory results from ChEMBL document CHEMBL1139250, “2,6,9-Trisubstituted purine derivatives as protein A mimetics for the treatment of autoimmune diseases” (Bioorg Med Chem Lett, 2009).
Activity calls are given as the source filed them. The calls are words filed in the database; no cut-off is given here.

Tested on: Mus musculus
Test: Effect on oxazolone-induced delayed type hypersensitivity in mouse assessed as ear thickness at 50 or 150 mg/kg, po after 7 days challenged with oxazolone on day 3
Format: functional, organism-based
Set-up: dose 150 mg/kg
Summary of the method: (§1)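 Oxazolone DTH protocol: 50 ll oxazolone applied to the right ear surface, challenged day 3 and day 10. Ear thickness measured days 4–7 and 11–14. Compound given orally at 50 or 150 mg/kg daily from day 0 to day 13. Hydrocortisone served as comparator.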

| Structure (SMILES) | Activity |
| --- | --- |
| Nc1ccc(CCn2cnc3c(Nc4cccc(N)c4)ncnc32)cc1 | Active |

Tested on: Mus musculus
Test: Effect on oxazolone-induced delayed type hypersensitivity in mouse assessed as ear thickness at 50 mg/kg, iv after 14 days challenged with oxazolone on day 10
Format: functional
Summary of the method: (§2)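 Mice dosed intravenously with vehicle or test compound at 50 mg/kg on days 0, 1 and 2. Oxazolone (50 ll) applied to the right ear surface, first challenge day 3, second day 10. Ear thickness measured days 4–7 and 11–14; redness and crust formation also observed. Mice sacrificed day 14.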

| Structure (SMILES) | Activity [mm] |
| --- | --- |
| CN(Cc1cnc2nc(N)nc(N)c2n1)c1ccc(C(=O)N[C@@H](CCC(=O)O)C(=O)O)cc1 [METHOTREXATE] | 0.46 |
| Nc1ccc(CCn2cnc3c(Nc4cccc(N)c4)ncnc32)cc1 | 0.56 |

Tested on: Mus musculus
Test: Effect on oxazolone-induced delayed type hypersensitivity in mouse assessed as ear thickness at 50 mg/kg, iv after 7 days challenged with oxazolone on day 3
Format: functional
Summary of the method: as §2

| Structure (SMILES) | Activity [mm] |
| --- | --- |
| CN(Cc1cnc2nc(N)nc(N)c2n1)c1ccc(C(=O)N[C@@H](CCC(=O)O)C(=O)O)cc1 [METHOTREXATE] | 0.17 |
| Nc1ccc(CCn2cnc3c(Nc4cccc(N)c4)ncnc32)cc1 | 0.19 |

Tested on: Rattus norvegicus
Test: Reduction in synovitis damage in Freund's adjuvant-induced arthritis Lewis rat model at 50 mg/kg, po after 21 days relative to control
Format: functional
Set-up: scale not given: the % may be the effect or the level left

| Structure (SMILES) | Activity [%] |
| --- | --- |
| Nc1ccc(CCn2cnc3c(Nc4cccc(N)c4)ncnc32)cc1 | 30 |

Tested on: Mus musculus
Test: Effect on oxazolone-induced delayed type hypersensitivity in mouse assessed as ear thickness at 50 or 150 mg/kg, po after 14 days challenged with oxazolone on day 10
Format: functional, organism-based
Set-up: dose 150 mg/kg
Summary of the method: as §1

| Structure (SMILES) | Activity |
| --- | --- |
| Nc1ccc(CCn2cnc3c(Nc4cccc(N)c4)ncnc32)cc1 | Active |

Species on record: Homo sapiens
Test: (§3) Displacement of protein A from human IgG antibody by competitive ELISA
Summary of the method: (§4)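 Competitive ELISA in which test compounds compete with protein A for binding to human IgG; IC50 determined in PBS.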

| Structure (SMILES) | Activity |
| --- | --- |
| Nc1ccc(CCn2cnc3c(Nc4cccc(N)c4)nc(NCCCCO)nc32)cc1 | inactive |
| Nc1ccc(CCn2cnc3c(Nc4cccc(N)c4)nc(F)nc32)cc1 | inactive |
| NCCNc1nc(Nc2cccc(N)c2)c2ncn(CCc3ccc(N)cc3)c2n1 | inactive |
| Nc1ccc(CCn2cnc3c(NCC4CCCNC4)ncnc32)cc1 (configuration not stated) | inactive |
| Nc1cccc(Nc2ncnc3c2ncn3CCc2ccc(O)cc2)c1 | inactive |
| Nc1ccc(CCn2cnc3c(Nc4cccc(F)c4)ncnc32)cc1 | inactive |
| Nc1ccc(CCn2cnc3c(N4CCNCC4)ncnc32)cc1 | inactive |
| Nc1ccc(CCn2cnc3c(NC4CCCC(N)C4)ncnc32)cc1 (configuration not stated) | inactive |
| Nc1ccc(CCn2cnc3c(NC4CCNC4)ncnc32)cc1 (configuration not stated) | inactive |
| COc1cccc(Nc2ncnc3c2ncn3CCc2ccc(N)cc2)c1 | inactive |

Target: not listed separately
Test: as §3
Summary of the method: as §4

| Structure (SMILES) | IC50 [nM] |
| --- | --- |
| Cc1ccc(CCn2cnc3c(Nc4cccc(N)c4)ncnc32)cc1 | 1500 |
| CC(C)Nc1nc(Nc2cccc(N)c2)c2ncn(CCc3ccc(N)cc3)c2n1 | 1100 |
| Nc1cccc(Nc2ncnc3c2ncn3Cc2cccc(F)c2)c1 | 1800 |
| CC(C)CNc1nc(Nc2cccc(N)c2)c2ncn(CCc3ccc(N)cc3)c2n1 | 22000 |
| Nc1cccc(Nc2ncnc3c2ncn3Cc2ccc(F)cc2)c1 | 1700 |
| Nc1cccc(Nc2ncnc3c2ncn3CCc2ccccc2)c1 | 2300 |
| Nc1ccc(CCn2cnc3c(Nc4cccc(N)c4)nc(NC4CCC4)nc32)cc1 | 2300 |
| Nc1ccc(CCn2cnc3c(Nc4cccc(N)c4)nc(NC4CCCCC4)nc32)cc1 | 9000 |
| Nc1ccc(CCn2cnc3c(Nc4cccc(N)c4)nc(NC4CC4)nc32)cc1 | 13000 |
| Nc1ccc(CCn2cnc3c(Nc4cccc(N)c4)ncnc32)cc1 | 1000 |
| CC(C)(C)CNc1nc(Nc2cccc(N)c2)c2ncn(CCc3ccc(N)cc3)c2n1 | 6000 |
| Nc1ccc(CCn2cnc3c(Nc4cccc(N)c4)nc(N)nc32)cc1 | 13000 |
| Nc1cccc(Nc2ncnc3c2ncn3CCc2ccc3ccccc3c2)c1 | 12500 |
| Nc1ccc(CCn2cnc3c(Nc4cccc(N)c4)nc(NCCO)nc32)cc1 | 64000 |
| Nc1ccc(CCn2cnc3c(Nc4cccc(N)c4)nc(NCCCCCCO)nc32)cc1 | 4800 |
| Nc1cccc(Nc2ncnc3c2ncn3CCc2ccc(Cl)cc2)c1 | 3600 |
| Nc1ccc(CCn2cnc3c(Nc4cccc(N)c4)nc(NCc4ccccc4)nc32)cc1 | 1800 |
| Nc1cccc(CCn2cnc3c(Nc4cccc(N)c4)ncnc32)c1 | 5100 |
| CC(Nc1nc(Nc2cccc(N)c2)c2ncn(CCc3ccc(N)cc3)c2n1)c1cccc(N)c1 (configuration not stated) | 14000 |

The remaining lines, values ahead:

| IC50 [nM] | Structure (SMILES) |
| --- | --- |
| 200 | CC(c1cccc(F)c1)n1cnc2c(Nc3cccc(N)c3)ncnc21 (configuration not stated) |
| 300 | COC(=O)c1ccc(Cn2cnc3c(Nc4cccc(N)c4)ncnc32)cc1 |
| 400 | Nc1cccc(Nc2ncnc3c2ncn3Cc2cccc(Cl)c2)c1 |
| 300 | Nc1cccc(Nc2ncnc3c2ncn3CCOc2ccc(F)cc2)c1 |
| 200 | Nc1cccc(Nc2ncnc3c2ncn3CCOc2ccccc2)c1 |
| 500 | Nc1cccc(Nc2ncnc3c2ncn3Cc2ccc(Cl)cc2)c1 |
| 600 | Nc1cccc(Nc2ncnc3c2ncn3CCc2ccc(F)cc2)c1 |
| 400 | Nc1cccc(Nc2ncnc3c2ncn3CC2CC2)c1 |
| 200 | Nc1ccc(CCn2cnc3c(Nc4cccc(N)c4)nc(NC4CCCC4)nc32)cc1 |
| 200 | Nc1ccc(Cn2cnc3c(Nc4cccc(N)c4)ncnc32)cc1 |
| 600 | Nc1cccc(Nc2ncnc3c2ncn3CCCOc2ccccc2)c1 |
| 600 | Nc1ccc(CCn2cnc3c(Nc4cccc(N)c4)nc(NCC4CC4)nc32)cc1 |
| 500 | Nc1cccc(Nc2ncnc3c2ncn3CCc2cccc(F)c2)c1 |
| 500 | Nc1cccc(Nc2ncnc3c2ncn3CCOc2ccc(Cl)cc2)c1 |

Tested on: Rattus norvegicus
Test: Reduction in synovitis damage in Freund's adjuvant-induced arthritis Lewis rat model at 25 mg/kg, iv after 21 days relative to control
Format: functional
Set-up: scale not given: the % may be the effect or the level left
Summary of the method: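 Female Lewis rats; arthritis induced by footpad injection of lyophilized Mycobacterium butyricum in mineral oil, monitored for 3 weeks. Intravenous dosing on days −3, −2, −1 pre-adjuvant and days 10, 11, 12 post-adjuvant; body weight recorded. Arthritis (inflammatory) index derived from joint circumference in mm via a geometric formula; incidence and severity scored.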

| Structure (SMILES) | Activity [%] |
| --- | --- |
| CN(Cc1cnc2nc(N)nc(N)c2n1)c1ccc(C(=O)N[C@@H](CCC(=O)O)C(=O)O)cc1 [METHOTREXATE] | 20 |
| Nc1ccc(CCn2cnc3c(Nc4cccc(N)c4)ncnc32)cc1 | 25 |
